Assay results reported in ChEMBL document CHEMBL4689842, “EUbOPEN Chemogenomics Library wave 1” (2021).

System: U2OS
Test: Multiplex assay against U2OS
Assay type: toxicity, cell-based
Conditions: human
In short: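 At seeding, live cells were stained with Hoechst33342, BioTracker Green Microtubule Cytoskeleton Dye, MitoTracker Red and Annexin V Alexa Fluor 680. After compound addition they were imaged on a CQ1 microscope at 37°C and 5% CO2, and CellPathfinder machine-learning gating sorted them into Hoechst high-intensity objects or normal cells, with normal cells further split into healthy, pyknosed or fragmented nuclei and pyknosed cells into mitotic or apoptotic. Tubulin, mitochondrial-mass and membrane-permeability phenotypes are given as per cents of cells with healthy nuclei.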

[1] = 12 h, 1 µM, compound concentration 1 uM, replicate 1
[2] = 12 h, 1 µM, compound concentration 1 uM, replicate 2
[3] = 12 h, 10 µM, compound concentration 10 uM, replicate 1
[4] = 12 h, 10 µM, compound concentration 10 uM, replicate 2
[5] = 24 h, 1 µM, compound concentration 1 uM, replicate 1
[6] = 24 h, 1 µM, compound concentration 1 uM, replicate 2
[7] = 24 h, 10 µM, compound concentration 10 uM, replicate 1
[8] = 24 h, 10 µM, compound concentration 10 uM, replicate 2

COC(=N)c1nc2ccc3ncnc(Nc4ccc(OC)cc4F)c3c2s1
Population Apoptotic (%) [1]: 36%
Population Fragmented Nuclei (%) [1]: 9%
Population Healthy Nuclei (%) [1]: 78%
Population Hoechst High Intensity Objects (%) [1]: 8%
Population Membrane Permeable-Phenotype (%) [1]: 17%
Population Mitochondria Different-Phenotype (%) [1]: 25%
Population Mitotic Cells (%) [1]: 63%
Population Normal (%) [1]: 91%
Population Pyknosed Nuclei (%) [1]: 12%
Population Tubulin-Different-Phenotype (%) [1]: 27%
Total Cell Count [1]: 162
Population Apoptotic (%) [2]: 23%
Population Fragmented Nuclei (%) [2]: 10%
Population Healthy Nuclei (%) [2]: 75%
Population Hoechst High Intensity Objects (%) [2]: 6%
Population Membrane Permeable-Phenotype (%) [2]: 16%
Population Mitochondria Different-Phenotype (%) [2]: 30%
Population Mitotic Cells (%) [2]: 76%
Population Normal (%) [2]: 93%
Population Pyknosed Nuclei (%) [2]: 13%
Population Tubulin-Different-Phenotype (%) [2]: 33%
Total Cell Count [2]: 110
Population Apoptotic (%) [3]: 37%
Population Fragmented Nuclei (%) [3]: 2%
Population Healthy Nuclei (%) [3]: 92%
Population Hoechst High Intensity Objects (%) [3]: 1%
Population Membrane Permeable-Phenotype (%) [3]: 10%
Population Mitochondria Different-Phenotype (%) [3]: 19%
Population Mitotic Cells (%) [3]: 62%
Population Normal (%) [3]: 98%
Population Pyknosed Nuclei (%) [3]: 5%
Population Tubulin-Different-Phenotype (%) [3]: 25%
Total Cell Count [3]: 190
Population Fragmented Nuclei (%) [4]: 13%
Population Healthy Nuclei (%) [4]: 77%
Population Hoechst High Intensity Objects (%) [4]: 13%
Population Membrane Permeable-Phenotype (%) [4]: 8%
Population Mitochondria Different-Phenotype (%) [4]: 24%
Population Normal (%) [4]: 86%
Population Pyknosed Nuclei (%) [4]: 8%
Population Tubulin-Different-Phenotype (%) [4]: 32%
Total Cell Count [4]: 179
Population Apoptotic (%) [5]: 28%
Population Fragmented Nuclei (%) [5]: 5%
Population Healthy Nuclei (%) [5]: 82%
Population Hoechst High Intensity Objects (%) [5]: 5%
Population Membrane Permeable-Phenotype (%) [5]: 17%
Population Mitochondria Different-Phenotype (%) [5]: 22%
Population Mitotic Cells (%) [5]: 71%
Population Normal (%) [5]: 94%
Population Pyknosed Nuclei (%) [5]: 12%
Population Tubulin-Different-Phenotype (%) [5]: 44%
Total Cell Count [5]: 219
Population Apoptotic (%) [6]: 44%
Population Fragmented Nuclei (%) [6]: 9%
Population Hoechst High Intensity Objects (%) [6]: 8%
Population Membrane Permeable-Phenotype (%) [6]: 12%
Population Mitochondria Different-Phenotype (%) [6]: 27%
Population Mitotic Cells (%) [6]: 55%
Population Normal (%) [6]: 91%
Population Pyknosed Nuclei (%) [6]: 7%
Population Tubulin-Different-Phenotype (%) [6]: 39%
Total Cell Count [6]: 118
Population Fragmented Nuclei (%) [7]: 1%
Population Healthy Nuclei (%) [7]: 96%
Population Hoechst High Intensity Objects (%) [7]: 1%
Population Membrane Permeable-Phenotype (%) [7]: 7%
Population Mitochondria Different-Phenotype (%) [7]: 16%
Population Normal (%) [7]: 98%
Population Pyknosed Nuclei (%) [7]: 1%
Population Tubulin-Different-Phenotype (%) [7]: 28%
Total Cell Count [7]: 264
Population Apoptotic (%) [8]: 75%
Population Fragmented Nuclei (%) [8]: 11%
Population Healthy Nuclei (%) [8]: 85%
Population Hoechst High Intensity Objects (%) [8]: 7%
Population Membrane Permeable-Phenotype (%) [8]: 10%
Population Mitochondria Different-Phenotype (%) [8]: 34%
Population Mitotic Cells (%) [8]: 25%
Population Normal (%) [8]: 92%
Population Pyknosed Nuclei (%) [8]: 3%
Population Tubulin-Different-Phenotype (%) [8]: 32%
Total Cell Count [8]: 222
